Results on 29 compounds are retold here after ChEMBL document CHEMBL1140993, “Design, synthesis and preliminary evaluation of novel pyrrolidine derivatives as matrix metalloproteinase inhibitors” (Eur J Med Chem, 2008).

pIC50: −log10 of the molar value.

What is called pIC50 is the negative decadic logarithm of the IC50, by convention in mol/L.

Experiment [1] concerns the target 72 kDa type IV collagenase (Homo sapiens, UniProt P08253). The experiment is described as follows: Inhibition of MMP2 by microtiter plate fluorimetric assay. In outline:
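Substrate was succinylated gelatin, in 50 mM sodium borate buffer, pH 8.5. Compound and enzyme were preincubated 30 min at 37 °C, then incubated another 60 min at 37 °C after substrate addition. Controls were a 100% group without compound and a blank with enzyme only.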

Another experiment has as its target Aminopeptidase N (Homo sapiens, UniProt P15144). The experiment is described as follows: Inhibition of aminopeptidase N by microtiter plate fluorimetric assay. The conditions noted are these: in the assay text read “spectrophotometric” for “fluorimetric”. In outline:
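Substrate was L-leucine p-nitroanilide, in 50 mM sodium phosphate buffer, pH 7.2. Enzyme and compound were preincubated 30 min at 37 °C, then incubated 60 min at 37 °C with substrate. OD405 was read. Inhibition % = [OD(100%) − OD(compound)]/[OD(100%) − OD(blank)] × 100, where 100% has no compound and blank has enzyme only.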

Chain of 72 kDa type IV collagenase (P08253 whole entry): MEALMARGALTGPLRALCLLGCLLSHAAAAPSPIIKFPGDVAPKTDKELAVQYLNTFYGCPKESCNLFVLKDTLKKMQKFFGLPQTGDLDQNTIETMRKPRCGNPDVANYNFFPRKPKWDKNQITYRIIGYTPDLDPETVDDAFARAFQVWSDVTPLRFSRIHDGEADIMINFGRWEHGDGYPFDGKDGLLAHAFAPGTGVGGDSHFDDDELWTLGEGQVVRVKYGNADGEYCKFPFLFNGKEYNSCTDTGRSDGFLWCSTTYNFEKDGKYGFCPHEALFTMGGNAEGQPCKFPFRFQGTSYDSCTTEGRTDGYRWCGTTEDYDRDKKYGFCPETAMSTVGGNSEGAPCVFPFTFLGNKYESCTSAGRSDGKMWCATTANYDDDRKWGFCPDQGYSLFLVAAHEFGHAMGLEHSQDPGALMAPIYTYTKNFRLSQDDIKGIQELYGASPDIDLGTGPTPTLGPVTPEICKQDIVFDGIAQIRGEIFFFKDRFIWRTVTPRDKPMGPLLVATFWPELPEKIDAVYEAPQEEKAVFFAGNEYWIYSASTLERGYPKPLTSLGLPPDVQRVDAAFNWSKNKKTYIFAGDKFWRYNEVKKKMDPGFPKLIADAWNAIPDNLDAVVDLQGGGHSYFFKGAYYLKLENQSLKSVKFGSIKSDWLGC
Chain of Aminopeptidase N (P15144 whole entry): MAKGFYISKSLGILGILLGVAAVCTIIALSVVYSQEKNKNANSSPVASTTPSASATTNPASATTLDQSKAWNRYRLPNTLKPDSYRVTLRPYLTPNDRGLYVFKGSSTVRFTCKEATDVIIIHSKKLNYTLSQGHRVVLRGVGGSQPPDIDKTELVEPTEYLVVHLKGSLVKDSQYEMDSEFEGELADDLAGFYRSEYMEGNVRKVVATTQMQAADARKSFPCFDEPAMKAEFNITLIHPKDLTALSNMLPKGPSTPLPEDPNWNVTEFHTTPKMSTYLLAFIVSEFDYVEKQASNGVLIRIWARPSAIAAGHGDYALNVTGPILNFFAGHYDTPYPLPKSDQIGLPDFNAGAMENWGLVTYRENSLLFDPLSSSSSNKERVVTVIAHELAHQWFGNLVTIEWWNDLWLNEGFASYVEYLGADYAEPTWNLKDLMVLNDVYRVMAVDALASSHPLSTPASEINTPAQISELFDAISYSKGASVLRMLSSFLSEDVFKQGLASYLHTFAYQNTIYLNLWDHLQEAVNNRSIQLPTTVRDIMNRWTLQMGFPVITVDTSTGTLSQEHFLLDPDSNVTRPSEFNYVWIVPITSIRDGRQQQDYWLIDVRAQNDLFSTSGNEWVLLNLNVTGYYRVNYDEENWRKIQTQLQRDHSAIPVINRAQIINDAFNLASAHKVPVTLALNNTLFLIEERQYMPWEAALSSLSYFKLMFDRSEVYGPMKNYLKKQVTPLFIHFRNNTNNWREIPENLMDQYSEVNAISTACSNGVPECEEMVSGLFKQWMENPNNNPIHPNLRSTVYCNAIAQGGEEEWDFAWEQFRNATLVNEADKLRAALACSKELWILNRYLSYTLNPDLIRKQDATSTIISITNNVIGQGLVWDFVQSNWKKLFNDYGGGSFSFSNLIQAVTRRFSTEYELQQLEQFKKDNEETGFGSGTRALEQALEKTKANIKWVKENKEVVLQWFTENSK

As for `COC(=O)[C@@H]1C[C@H](NC(=O)/C=C/c2ccccc2)CN1C(C)=O`, the pIC50 in experiment [1] is 7.00; against Aminopeptidase N it was 3.87.
As to `COC(=O)[C@@H]1C[C@H](NC(=O)c2ccc(Cl)cc2)CN1C(C)=O`, the pIC50 in experiment [1] is 5.38; at Aminopeptidase N it was 3.91.
On to `COC(=O)[C@@H]1C[C@H](N)CN1C(C)=O`, for which the pIC50 is 5.82 in experiment [1] and 4.62 at Aminopeptidase N.
Take `COC(=O)[C@@H]1C[C@H](NC(=O)c2cnccn2)CN1C(C)=O`: the pIC50 in experiment [1] was 5.68; against Aminopeptidase N, 4.08.
Take `COC(=O)[C@@H]1C[C@H](NC(=O)c2ccncc2)CN1C(C)=O`: the pIC50 is 5.66 in experiment [1] and 4.13 against Aminopeptidase N.
Turning to `COC(=O)[C@@H]1C[C@H](NC(=O)/C=C/c2ccc(OC)c(OC)c2)CN1C(C)=O`, the results for the pIC50 (in experiment [1]; against Aminopeptidase N) were 6.10 and 3.79, respectively.
For the compound `COC(=O)[C@@H]1C[C@H](NC(=O)/C=C/c2ccccc2)CN1C(=O)CCc1ccc(OC)c(OC)c1`, the pIC50 in experiment [1] was 5.80; on Aminopeptidase N it was 3.63.
With `COC(=O)[C@@H]1C[C@H](N=[N+]=[N-])CN1C(C)=O`, the pIC50 in experiment [1] was 5.59; at Aminopeptidase N, 4.13.
Consider `COC(=O)[C@@H]1C[C@H](NC(=O)c2cccnc2)CN1C(C)=O`, for which the pIC50 in experiment [1] was 6.00; at Aminopeptidase N, 4.11.
For the compound `COc1cc(C(=O)N[C@H]2C[C@@H](C(=O)O)N(C(C)=O)C2)cc(OC)c1OC`, the pIC50 is 7.80 in experiment [1] and 4.29 against Aminopeptidase N.
`COC(=O)[C@@H]1C[C@H](NC(=O)c2ccccc2)CN1C(C)=O`: the pIC50 in experiment [1] was 5.57; against Aminopeptidase N it was 3.91.
On to `COC(=O)[C@@H]1C[C@H](NC(=O)c2ccc(Br)cc2)CN1C(C)=O`, for which the pIC50 in experiment [1] was 5.21; against Aminopeptidase N, 3.83.
Regarding `COC(=O)CNC(=O)[C@@H]1C[C@H](NC(=O)c2cc(OC)c(OC)c(OC)c2)CN1C(C)=O`, the pIC50 in experiment [1] is 6.96; on Aminopeptidase N, 3.92.
`CC(=O)N1C[C@@H](NC(=O)/C=C/c2ccccc2)C[C@H]1C(=O)NO`: the pIC50 is 8.40 in experiment [1] and 4.25 against Aminopeptidase N.
Regarding `COc1cc(C(=O)N[C@H]2C[C@@H](C(=O)NO)N(C(C)=O)C2)cc(OC)c1OC`, the pIC50 in experiment [1] is 9.00; at Aminopeptidase N it was 4.47.
For the compound `COC(=O)[C@@H]1C[C@H](NC(=O)c2ccc([N+](=O)[O-])cc2)CN1C(C)=O`, the pIC50 is 5.28 in experiment [1] and 4.14 against Aminopeptidase N.
For `COC(=O)[C@@H]1C[C@H](NC(=O)c2cccnc2)CN1C(=O)/C=C/c1ccc(OC)c(OC)c1` the same measures were 5.52 and 3.86.
For `COc1ccc(CCC(=O)N2C[C@@H](NC(=O)/C=C/c3ccccc3)C[C@H]2C(=O)NO)cc1OC`, the pIC50 in experiment [1] was 7.96; against Aminopeptidase N it was 4.02.
As for `COC(=O)[C@@H]1C[C@@H](OS(=O)(=O)c2ccc(C)cc2)CN1C(C)=O`, the pIC50 in experiment [1] was 6.52; against Aminopeptidase N, 4.52.
In the case of `COC(=O)[C@@H]1C[C@H](NC(=O)c2cc(OC)c(OC)c(OC)c2)CN1C(C)=O`, the pIC50 in experiment [1] is 7.00; against Aminopeptidase N, 4.01.
On to `COC(=O)[C@@H]1C[C@@H](O)CN1C(=O)/C=C/c1ccc(OC)c(OC)c1`, for which the figures for the pIC50 (in experiment [1]; at Aminopeptidase N) were 5.54 and 4.09, respectively.
`COC(=O)[C@@H]1C[C@H](NC(=O)c2cccnc2)CN1C(=O)CCc1ccc(OC)c(OC)c1`: the pIC50 was 5.66 in experiment [1] and 3.71 on Aminopeptidase N.
As for `COC(=O)[C@@H]1C[C@H](N=[N+]=[N-])CN1C(=O)/C=C/c1ccc(OC)c(OC)c1`, the pIC50 in experiment [1] was 5.47; against Aminopeptidase N, 4.15.
For `COC(=O)[C@@H]1C[C@@H](OS(C)(=O)=O)CN1C(=O)/C=C/c1ccc(OC)c(OC)c1` the same measures were 5.96 and 4.33.
In the case of `COC(=O)[C@@H]1C[C@H](N)CN1C(=O)CCc1ccc(OC)c(OC)c1`, the results for the pIC50 (in experiment [1]; against Aminopeptidase N) were 5.68 and 4.16, respectively.
For `COc1ccc(CCC(=O)N2C[C@@H](NC(=O)c3cccnc3)C[C@H]2C(=O)NO)cc1OC`, in that order: 7.92 and 4.21.
As for `CC(=O)N1C[C@@H](NC(=O)c2cccnc2)C[C@H]1C(=O)NO`, the pIC50 is 8.30 in experiment [1] and 4.53 against Aminopeptidase N.
`COC(=O)[C@@H]1C[C@H](N)CN1C(=O)/C=C/c1ccc(OC)c(OC)c1` showed a pIC50 against Aminopeptidase N of 4.15.
Take `COC(=O)[C@@H]1C[C@@H](O)CN1C(C)=O`: the values for the pIC50 (in experiment [1]; at Aminopeptidase N) were 5.70 and 4.41, respectively.
